These results are taken from ChEMBL document CHEMBL4043295, “Marbostat-100 Defines a New Class of Potent and Selective Antiinflammatory and Antirheumatic Histone Deacetylase 6 Inhibitors” (J Med Chem, 2018).

In data set [1] the test system is Mus musculus. In words: Antiarthritic activity in DBA/1J mouse collagen-induced arthritis model assessed as decrease in bone erosion in joints at 30 mg/kg, ip administered every morning for 12 to 14 days. The data set is classed as functional, organism-based. The gist of the method:
(§1)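 Collagen type II-induced arthritis in mice, treated at 30 mg/kg versus vehicle. Arthritic paws were assessed histologically for synovial inflammation, cellular invasion, cartilage degradation and bone erosion.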

Data set [2] deals with Mus musculus. In words: In vivo inhibition of HDAC6 in DBA/1J mouse assessed as induction of tubulin acetylation in kidney at 0.6 mg […] by Western blot method. The class given is functional, organism-based. Summed up: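 Male DBA/1J mice received 0.6 mg inhibitor; organs were collected 2.5 h later and stored at −80 °C. Liver and kidney lysates were immunoblotted for acetylated tubulin and compared with untreated controls. Representative of at least two experiments.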
On the technique in general: In western blotting, separated proteins are transferred to a membrane and probed.

Another data set has as its system MV4-11. In words: Cell cycle arrest in human MV4-11 cells at 50 nM to 1 uM after 24 hrs by propidium iodide staining-based flow cytometric method. The data set is classed as functional. Summed up: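 Cells were stained with propidium iodide and analysed by flow cytometry for cell-cycle distribution and the subG1 fraction (fragmented DNA). Representative of at least two independent experiments.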
(In general: In flow cytometry, cells or beads pass a laser one at a time.)

A further data set has as its target Histone deacetylase 4 (Homo sapiens, UniProt P56524). Put plainly: Inhibition of recombinant human C-terminal GST-tagged HDAC4 expressed in baculovirus-infected insect cells using Boc-Lys(TFA)-AMC as substrate by fluorimeter.
Data set [3] deals with Mus musculus. Put plainly: Antiarthritic activity in DBA/1J mouse collagen-induced arthritis model assessed as decrease in degradation of cartilage at 30 mg/kg, ip administered every morning for 12 to 14 days. The class given is functional, organism-based. The gist of the method: as §1
The test system of data set [4] is Mus musculus. Put plainly: Antiarthritic activity in DBA/1J mouse collagen-induced arthritis model assessed as reduction of articular bone erosion in arthritic hind paw at 30 mg/kg, ip administered every morning for 12 to 14 days measured post last dose by microCT method relative to vehicle-treated control. The class given is functional, organism-based.
Data set [5] has as its system Mus musculus. Put plainly: Antiarthritic activity in DBA/1J mouse collagen-induced arthritis model assessed as decrease in clinical scores at 30 mg/kg, ip administered every morning for 12 to 14 days measured during compound dosing relative to vehicle-treated control. The data set is classed as functional. More on the design: scale not given: the % may be the effect or the level left. The gist of the method: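 Collagen type II-induced arthritis in mice, treated at 30 mg/kg versus vehicle. Clinical arthritis score and paw swelling were followed over time from the start of treatment until the end of the experiment.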

The subject of a further data set is PBMC. Put plainly: Induction of apoptosis in human PBMC at 50 to 1000 nM after 24 hrs by Annexin V/propidium iodide staining-based flow cytometric method. The class given is cell-based. The following applies: 1 µM.
The target in a further data set is T1, Histone deacetylase 8 (Homo sapiens, UniProt Q9BY41).
T1 sequence (Q9BY41 whole entry): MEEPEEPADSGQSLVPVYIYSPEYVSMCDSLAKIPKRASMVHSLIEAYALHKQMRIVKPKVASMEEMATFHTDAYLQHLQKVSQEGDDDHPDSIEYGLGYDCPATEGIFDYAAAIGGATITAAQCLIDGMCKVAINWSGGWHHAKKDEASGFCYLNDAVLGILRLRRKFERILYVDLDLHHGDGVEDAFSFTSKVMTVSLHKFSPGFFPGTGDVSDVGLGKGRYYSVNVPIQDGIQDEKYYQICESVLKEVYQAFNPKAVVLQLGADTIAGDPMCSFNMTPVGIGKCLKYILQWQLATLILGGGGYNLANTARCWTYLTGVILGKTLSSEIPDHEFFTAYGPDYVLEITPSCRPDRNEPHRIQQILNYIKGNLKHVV
In words: Inhibition of recombinant human C-terminal His-tagged HDAC8 (1 to 377 residues) expressed in baculovirus-infected insect cells using RHK(Ac)K(Ac)AMC as substrate after 60 mins by fluorimeter.

The target of data set [6] is T2, Protein deacetylase HDAC6 (Homo sapiens) (UniProt Q9UBN7).
T2 sequence (whole entry): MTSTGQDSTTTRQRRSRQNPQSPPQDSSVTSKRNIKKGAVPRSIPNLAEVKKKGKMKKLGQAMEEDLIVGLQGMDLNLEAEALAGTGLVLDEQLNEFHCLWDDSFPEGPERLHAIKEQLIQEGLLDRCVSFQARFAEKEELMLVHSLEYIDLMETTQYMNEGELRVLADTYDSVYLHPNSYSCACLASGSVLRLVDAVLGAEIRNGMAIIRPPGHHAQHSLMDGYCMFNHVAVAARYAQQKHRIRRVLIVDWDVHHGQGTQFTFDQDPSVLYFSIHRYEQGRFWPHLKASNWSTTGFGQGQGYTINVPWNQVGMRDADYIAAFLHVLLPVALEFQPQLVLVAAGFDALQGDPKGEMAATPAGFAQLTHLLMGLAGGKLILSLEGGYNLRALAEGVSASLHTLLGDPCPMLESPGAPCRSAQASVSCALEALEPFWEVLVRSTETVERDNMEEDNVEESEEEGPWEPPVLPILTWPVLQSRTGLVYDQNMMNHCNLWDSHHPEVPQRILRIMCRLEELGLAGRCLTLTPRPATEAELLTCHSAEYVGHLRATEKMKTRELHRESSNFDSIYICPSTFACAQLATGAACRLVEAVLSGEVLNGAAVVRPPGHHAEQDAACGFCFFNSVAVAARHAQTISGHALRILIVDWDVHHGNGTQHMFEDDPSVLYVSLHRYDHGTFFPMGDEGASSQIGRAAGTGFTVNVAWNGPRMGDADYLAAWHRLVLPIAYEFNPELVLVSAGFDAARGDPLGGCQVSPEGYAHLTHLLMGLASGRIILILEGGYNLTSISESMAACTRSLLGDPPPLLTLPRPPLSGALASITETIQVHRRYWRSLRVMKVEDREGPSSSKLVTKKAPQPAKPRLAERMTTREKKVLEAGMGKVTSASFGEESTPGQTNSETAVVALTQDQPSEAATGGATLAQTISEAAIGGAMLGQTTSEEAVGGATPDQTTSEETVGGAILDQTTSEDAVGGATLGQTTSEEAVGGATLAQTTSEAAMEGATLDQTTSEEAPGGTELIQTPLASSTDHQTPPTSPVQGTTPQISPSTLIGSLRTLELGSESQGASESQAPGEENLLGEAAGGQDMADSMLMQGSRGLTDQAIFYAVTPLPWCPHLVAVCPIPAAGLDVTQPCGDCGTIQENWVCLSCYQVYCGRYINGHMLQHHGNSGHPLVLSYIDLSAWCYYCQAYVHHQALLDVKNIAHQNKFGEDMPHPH
Conditions: 5 to 1000 nM.

Data set [7] has as its system Mus musculus. In words: Antiarthritic activity in DBA/1J mouse collagen-induced arthritis model assessed as decrease in sign of synovial inflammation at 30 mg/kg, ip administered every morning for 12 to 14 days. The data set is classed as functional, organism-based. The gist of the method:
as §1

The target of data set [8] is T2, Protein deacetylase HDAC6 (Homo sapiens). The following applies: 50 nM.
Another data set has as its target Histone deacetylase 5 (Homo sapiens, UniProt Q9UQL6). Put plainly: Inhibition of recombinant human C-terminal His-tagged HDAC5 (656 to 1122 residues) expressed in baculovirus-infected insect cells using Boc-Lys(TFA)-AMC as substrate after 60 mins by fluorimeter.
In data set [9] the target is T2, Protein deacetylase HDAC6 (Homo sapiens). The following applies: 5 to 1000 nM. The source holds these as a separate data set.

Structures are written as SMILES. The source made the active and inactive calls. The calls are words filed in the database; no cut-off is given here.

Chain of Histone deacetylase 5 (Q9UQL6 whole entry, the tested form may be a part): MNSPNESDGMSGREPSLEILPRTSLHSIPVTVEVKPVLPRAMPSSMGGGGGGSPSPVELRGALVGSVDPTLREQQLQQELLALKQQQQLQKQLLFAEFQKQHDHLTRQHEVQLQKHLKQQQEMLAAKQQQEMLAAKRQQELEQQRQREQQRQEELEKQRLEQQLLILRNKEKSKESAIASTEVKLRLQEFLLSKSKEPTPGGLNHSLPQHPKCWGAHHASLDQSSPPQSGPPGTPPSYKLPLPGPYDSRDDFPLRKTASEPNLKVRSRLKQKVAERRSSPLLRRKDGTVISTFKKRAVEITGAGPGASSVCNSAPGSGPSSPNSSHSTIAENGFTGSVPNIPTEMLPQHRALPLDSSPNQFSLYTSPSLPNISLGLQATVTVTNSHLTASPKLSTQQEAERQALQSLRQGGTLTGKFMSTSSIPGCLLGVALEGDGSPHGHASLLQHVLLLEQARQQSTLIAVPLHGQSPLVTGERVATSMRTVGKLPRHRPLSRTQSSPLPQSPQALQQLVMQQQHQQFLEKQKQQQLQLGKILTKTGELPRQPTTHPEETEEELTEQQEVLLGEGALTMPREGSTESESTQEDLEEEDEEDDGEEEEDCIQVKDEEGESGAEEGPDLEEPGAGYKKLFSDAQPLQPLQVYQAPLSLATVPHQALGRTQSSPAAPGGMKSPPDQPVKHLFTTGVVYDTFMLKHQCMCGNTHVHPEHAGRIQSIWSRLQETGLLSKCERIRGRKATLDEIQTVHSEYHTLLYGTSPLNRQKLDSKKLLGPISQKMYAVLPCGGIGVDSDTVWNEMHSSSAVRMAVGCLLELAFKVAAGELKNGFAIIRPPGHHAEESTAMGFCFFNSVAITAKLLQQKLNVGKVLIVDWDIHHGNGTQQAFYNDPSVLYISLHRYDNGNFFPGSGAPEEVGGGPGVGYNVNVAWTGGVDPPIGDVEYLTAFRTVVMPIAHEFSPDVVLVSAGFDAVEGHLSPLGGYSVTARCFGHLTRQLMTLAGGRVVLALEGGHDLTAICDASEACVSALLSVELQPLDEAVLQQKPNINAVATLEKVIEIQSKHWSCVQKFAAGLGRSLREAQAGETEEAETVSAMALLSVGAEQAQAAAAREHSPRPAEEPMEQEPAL
Chain of Histone deacetylase 4 (P56524 whole entry): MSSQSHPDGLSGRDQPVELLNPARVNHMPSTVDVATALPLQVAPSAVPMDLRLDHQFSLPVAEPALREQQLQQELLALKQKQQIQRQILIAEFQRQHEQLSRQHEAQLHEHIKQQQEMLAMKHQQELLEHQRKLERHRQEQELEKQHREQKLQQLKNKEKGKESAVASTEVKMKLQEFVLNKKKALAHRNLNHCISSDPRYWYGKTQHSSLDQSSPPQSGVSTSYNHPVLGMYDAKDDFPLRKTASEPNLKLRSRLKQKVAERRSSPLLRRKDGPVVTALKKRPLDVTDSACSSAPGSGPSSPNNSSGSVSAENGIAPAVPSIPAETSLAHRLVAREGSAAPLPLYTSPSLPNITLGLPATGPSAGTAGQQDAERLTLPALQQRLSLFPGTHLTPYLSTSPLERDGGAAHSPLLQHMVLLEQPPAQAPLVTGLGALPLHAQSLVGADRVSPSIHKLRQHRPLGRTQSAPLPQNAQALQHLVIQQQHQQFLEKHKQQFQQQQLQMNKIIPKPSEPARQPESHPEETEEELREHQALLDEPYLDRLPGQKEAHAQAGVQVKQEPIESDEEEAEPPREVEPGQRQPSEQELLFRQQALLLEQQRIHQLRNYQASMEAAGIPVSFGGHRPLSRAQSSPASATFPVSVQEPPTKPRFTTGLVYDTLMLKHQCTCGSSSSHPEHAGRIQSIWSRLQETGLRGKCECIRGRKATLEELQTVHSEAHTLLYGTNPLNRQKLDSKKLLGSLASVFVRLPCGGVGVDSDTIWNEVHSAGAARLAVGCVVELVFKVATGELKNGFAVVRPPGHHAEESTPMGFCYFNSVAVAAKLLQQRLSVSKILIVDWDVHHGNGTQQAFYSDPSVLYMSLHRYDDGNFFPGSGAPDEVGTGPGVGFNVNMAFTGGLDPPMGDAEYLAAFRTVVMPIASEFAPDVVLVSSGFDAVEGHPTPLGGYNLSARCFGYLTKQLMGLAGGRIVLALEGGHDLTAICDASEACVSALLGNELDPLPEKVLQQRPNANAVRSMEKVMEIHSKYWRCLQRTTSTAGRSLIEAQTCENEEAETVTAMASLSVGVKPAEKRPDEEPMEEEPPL

One may read the Ki as the dissociation constant of the complex between target and ligand, obtained from inhibition or displacement. Take `CN1C(=O)C2CN(Cc3c2c2ccccc2n3Cc2ccc(C(=O)NO)cc2)C1=O` (centres undefined): the outcome in the data set with Mus musculus [1], in the data set on Mus musculus [3], with Mus musculus [4] and in the data set on Mus musculus [7] was Active. In addition, the inhibition result (in the data set with Mus musculus [2]; in [6]; in data set [8]; in data set [9]) was “Active” in each case. The result in the data set with MV4-11 was inactive. Moreover, the Ki at Histone deacetylase 4 turned out to be 1.82 µM; at Histone deacetylase 8, 0.173 µM; on Histone deacetylase 5, 0.701 µM. In addition, the Activity in the data set with Mus musculus [5] is reported as 25%; in the data set on PBMC, “Non-Toxic”.
